Source: paper PMC8892239 (EFSA Journal, 2022)
Values belong to the molecule of their own block, whether it stands above or below them.

What was measured:
[1] = ref Regulation (EC) No 1272/2008; cited from earlier work
bone marrow = test: In vivo micronucleus assay; design: species or system rat; conditions: 20 mg/kg bw once by oral gavage
Method in brief: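 Female rats were dosed twice by oral gavage, 24 h apart, with vehicle or 87.5, 175 or 350 mg/kg bw. Cyclophosphamide 20 mg/kg bw was given once by gavage as positive control. Five groups of five animals. Micronuclei and the PCE/NCE ratio were scored.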

[2] = Residues of EQ and metabolites/TPs in piglet tissues; type: in vivo; conditions: piglets
[3] = Residues of EQ and metabolites/TPs in cattle tissues; type: in vivo

Structure (SMILES): CCOc1ccc(N)cc1 [p‐phenetidine]
- germ cell mutagenicity classification [1]: Muta. 2

Structure (SMILES): O=P1(N(CCCl)CCCl)NCCCO1 (stereo not drawn) [Cyclophosphamide, cyclophosphamide]
- number of micronuclei (positive control) (bone marrow): statistically significant increase

- residue in muscle ([2]; control feed (0 mg EQ/kg), 42 days, mean ± SD, LOQs as above): ˂ LOQ
- residue in muscle ([2]; feed with 50 mg EQ/kg for 42 days, LOQs 1.5 to 2 µg EQ, EQDM, metabolite A/kg, 0.5 µg EQI/kg): ˂ LOQ
- concentration at 42 days ([3]; Holstein, bovine, liver, oral, 50 mg EQ/kg complete feed): 121 ng/g
- residue in muscle, highest value ([3]; cattle, control (0 mg EQ/kg feed), 42 days, LOQs as above): ˂ LOQ
Structure (SMILES): CCOC1=CC(=O)C2=NC(C)(C)C=C(C)C2=C1 [Metabolite A, 6‐ethoxy‐2,2,4‐trimethyl‐quinolin‐8‐one]
